The source of these data is ChEMBL document CHEMBL3232952, “Bisphosphonate prodrugs: synthesis and biological evaluation in HuH7 hepatocarcinoma cells” (Eur J Med Chem, 2014).

Series [1] in a line: Cytotoxicity against human HuH7 cells at 10 uM to 1 mM after 144 hrs by MTT assay. In kind it is functional, Huh-7. The method, boiled down:
(§1)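 MTT assay. HuH7 cells were seeded at 5x10⁴/well and grown 24 h in complete medium, then switched to 2% FCS medium containing compound (10⁻⁶–10⁻³ M) for 144 h. Cells were washed with PBS, given MTT (2 mg/mL) for 4 h at 37 °C, and formazan was dissolved in DMSO. OD was read at 570 nm. Mean ± SD of three independent experiments.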
(Tetrazolium dyes change colour on reduction, which living cells bring about.)

Series [2] in a line: Cytotoxicity against human HuH7 cells at 1 mM after 144 hrs by MTT assay. It is filed as cell-based. Conditions: huh-7, 144 h, 1000 µM. The procedure, abridged:
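HuH7 cells plated at 5x10⁴ cells/well in complete medium for 24 h, then switched to 2% FCS medium with bisphosphonate (10^-6 to 10^-3 M range) for 144 h. PBS wash, then MTT (2 mg/mL) 4 h at 37 °C, formazan dissolved in DMSO, OD read at 570 nm. Mean ± SD of three independent experiments.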

The nature of series [3]: Cytotoxicity against human HuH7 cells at 250 uM after 144 hrs by MTT assay. Conditions: Huh-7, 144 h. It is filed as functional. The method, boiled down:
as §1

Series [4] is described as follows: Antimigratory activity against human HuH7 cells at 100 uM after 24 hrs relative to control. In kind it is functional. Conditions: Huh-7, 24 h. The procedure, abridged:
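Migration chambers with the insert undersides coated overnight at 4 °C with fibronectin (100 µg/mL). 2.5 × 10⁵ HuH7 cells were placed in the upper chamber with 100 µM compound, with HGF (20 ng/mL) in the lower chamber. After 24 h, non-migrated cells were scraped off, and cells on the lower face were fixed, stained and counted. Results are % of control set at 100%; triplicate.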

The nature of series [5]: (§2) Cytotoxicity against human HuH7 cells after 144 hrs by MTT assay. Conditions: Huh-7, 144 h. In kind it is functional, cell-based. The method, boiled down: as §1
A short description of series [6]: (§3) Antiinvasive activity against human HuH7 cells at 100 uM after 24 hrs by matrigel assay relative to control. It is filed as functional, Huh-7. The method, boiled down: (§4)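 Boyden chambers with 8 µm-pore filters coated with Matrigel. 2.5 × 10⁵ HuH7 cells were seeded in the upper well with 100 µM compound. HGF (20 ng/mL) in the lower chamber served as chemoattractant. After 24 h, non-invaded cells were wiped off, and filters were methanol-fixed and haematoxylin-stained. Cells on the lower surface were counted in 10 fields, expressed as % of control; mean ± SD of three independent experiments.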

In series [7] the test system is Huh-7. In words: Cytotoxicity against human HuH7 cells at 1 mM after 144 hrs by MTT assay in presence of IBMX. It is filed as functional, cell-based. The procedure, abridged: (§5)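 MTT viability assay with the cells pretreated with IBMX (1 mM) before compound addition; the pretreatment time is given as 30 min in Methods and 1 h in the legend. Then 144 h exposure in 2% FCS medium, MTT (2 mg/mL) for 4 h at 37 °C, DMSO solubilisation and OD read at 570 nm. Mean ± SD of three independent experiments.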

For series [8], the system named is Huh-7. Described as §2. In kind it is functional, cell-based. The method, boiled down:
as §1

In series [9] the test system is Huh-7. Briefly: Cytotoxicity against human HuH7 cells at 400 uM after 144 hrs by MTT assay in presence of IBMX. In kind it is functional, cell-based. The method, boiled down: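 HuH7 cells pretreated with IBMX (1 mM) before bisphosphonate was added. Cells were seeded at 5x10⁴ cells/well and held 24 h in complete medium, then exposed 144 h to compound in 2% FCS medium. Read-out by MTT (2 mg/mL, 4 h, 37 °C), DMSO solubilisation, OD 570 nm. Mean ± SD of three independent experiments.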

In series [10] the test system is Huh-7. Briefly: Induction of apoptosis in human HuH7 cells after 144 hrs by Annexin V/propidium iodide staining-based FACS analysis. In kind it is functional, cell-based. The method, boiled down: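 HuH7 cells were exposed to compound for 144 h, then treated and untreated cells were stained with Annexin V and PI. Flow cytometry scored early apoptosis as Ann V⁺/PI⁻ and late apoptosis as Ann V⁺/PI⁺.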

A short description of series [11]: Cell cycle arrest in human HuH7 cells assessed as accumulation at G1 phase after 144 hrs by […]propidium iodide staining-based FACS analysis. In kind it is functional. Particulars: Huh-7. For orientation: A flow cytometer gives signals particle by particle.
Series [12] can be described thus: Stability of the compound in D2O assessed as [31P] NMR chemical shift after 1 day by [31P]NMR spectroscopy. Conditions: 24 h. It is filed as physicochemical.
Series [13] is described as follows: Stability of the compound in cell culture medium assessed as [31P] NMR chemical shift after 3 days by [31P]NMR spectroscopy. Particulars: 72 h. It is filed as physicochemical.
Series [14] in a line: Stability of the compound in cell culture medium assessed as [31P] NMR chemical shift after 5 days by [31P]NMR spectroscopy. It is filed as physicochemical. Conditions: 120 h.
Series [15] has as its system Serum. Briefly: Stability in human serum assessed as [31P] NMR chemical shift after 3 days by [31P]NMR spectroscopy. It is filed as ADME, cell-free. Conditions: 72 h.
Series [16] can be described thus: Stability in human HuH7 cell extract assessed as compound remaining by measuring [31P] NMR chemical shift at 0.5 mM after 5 days by [31P]NMR spectroscopy. In kind it is ADME, cell-based. Conditions: huh-7, 120 h, 500 µM.
Series [17] in a line: Stability of the compound in D2O assessed as [31P] NMR chemical shift after 3 days by [31P]NMR spectroscopy. It is filed as physicochemical. Conditions: 72 h.
Series [18] concerns Serum. Briefly: Stability in human serum assessed as [31P] NMR chemical shift after 1 day by [31P]NMR spectroscopy. It is filed as ADME, cell-free. Conditions: 24 h.
Series [19] relates to Serum. Briefly: Stability in human serum assessed as [31P] NMR chemical shift after 5 days by [31P]NMR spectroscopy. In kind it is ADME, cell-free. Conditions: 120 h.
Series [20] in a line: Drug metabolism in human HuH7 cell extract assessed as phosphorylated metabolite formation by measuring [31P] NMR chemical shift at 0.5 mM after 5 days by [31P]NMR spectroscopy. In kind it is ADME, cell-based. Particulars: huh-7, 120 h, 500 µM.
Series [21] is described as follows: Stability of the compound in D2O assessed as [31P] NMR chemical shift after 5 days by [31P]NMR spectroscopy. Particulars: 120 h. It is filed as physicochemical.
In series [22] the test system is Huh-7. In words: Cytotoxicity against human HuH7 cells at 125 uM after 144 hrs by MTT assay in presence of IBMX. In kind it is functional, cell-based. The method, boiled down:
as §5

The nature of series [23]: Stability of the compound in cell culture medium assessed as [31P] NMR chemical shift after 1 day by [31P]NMR spectroscopy. It is filed as physicochemical. Particulars: 24 h.
The test system of series [24] is Huh-7. The description is as §3. In kind it is functional. The procedure, abridged: as §4

pIC50: −log10 of the molar value. Calls of active or inactive are those of the source. The calls are words filed in the database; no cut-off is given here.

`COP(=O)(O)C(O)(c1ccc(Br)cc1)P(=O)(O)OC` (stereo not given): the “inhibition (INH)” value in series [1] stood at 15%.
Consider `CC(C)Cn1c(=O)n(C)c(=O)c2[nH]cnc21` [ISOBUTYLMETHYLXANTHINE], for which the Activity entry in series [2] is reported as “Non-toxic”.
Broadly, the inhibition is the change of the read-out against control, counted positive when it falls. As a reminder, the pIC50 is the negative decadic logarithm of the IC50, by convention in mol/L. The low end stands for a high IC50, the high end for a low IC50. In turn, `O.O=P(O)(O)C(O)(Cn1ccnc1)P(=O)(O)O` [ZOLEDRONIC ACID] showed an inhibition at 250 µM in series [3] of 80%. The molecule further came in with an inhibition at 100 µM in series [4] of 72%. This molecule also gave a pIC50 in [5] of 4.22. This molecule also registered an Activity in [6] of 54%.
On to `O=P(O)(O)C(O)(c1ccccc1)P(=O)(O)O`, for which the “inhibition (INH)” value in [1] turned out to be 15%. Moreover, the result in [7] was Active.
Take `O=P(O)(O)C(O)(c1ccc(Br)cc1)P(=O)(O)Oc1ccccc1` (stereo not given): testing at 250 µM in series [3] gave an inhibition of 80%. In [8], the inhibition entry is “Dose-dependent effect”. Besides, the negative logarithm of the IC50 (pIC50) in [5] was 4.00.
In the case of `O=P(O)(O)C(O)(c1ccc(Br)cc1)P(=O)(O)O`, the result in [9] and in series [10] was Active. In series [4], this molecule came in with an inhibition at 100 µM of 95%. Moreover, the inhibition entry in series [8] was “Dose-dependent effect”. Also, the negative logarithm of the IC50 (pIC50) in series [5] is 3.36. Besides, the Activity is 58% in series [11] and 40% in series [6].
As to `O=P(O)(Oc1ccccc1)C(O)(c1ccc(Br)cc1)P(=O)(O)Oc1ccccc1` (stereo not given), the Stability in series [12] turned out to be 12.8 ppm; in series [13], 12.83 ppm; in series [14], 12.83 ppm; in series [15], 12.65 ppm; in series [16], 12.09 ppm; in [17] it was 12.78 ppm. In addition, the Stability in series [18] is 12.85 ppm; in series [19] it was 12.8 ppm; in [21], 12.8 ppm; in [23], 12.85 ppm. The same molecule showed an inhibition at 250 µM in [3] of 80%. The Drug metabolism result in series [20] is “metabolite_detected”. In addition, the outcome in series [10] was Active. The molecule also displayed an inhibition at 100 µM in series [4] of 68%. Also, the result in series [22] and in [24] was inactive. Further, the inhibition result in series [8] was “Dose-dependent effect”. Moreover, the pIC50 in series [5] was 3.90. Further, in series [11], the Activity was determined as 58%.
Take `O=P(O)(Oc1ccccc1)C(O)(c1ccccc1)P(=O)(O)Oc1ccccc1` (stereo not given): the outcome in series [7] was inactive. For the same molecule, the inhibition entry in series [8] was “Dose-dependent effect”. In [5], this molecule gave a pIC50 of 3.26.
